Laboratory results: ChEMBL document CHEMBL1146749, “The effect of C2-fluoro group on the biological activity of DC-81 and its dimers” (2004)

How the values were obtained:
[1] = system: Nucleic Acid; experiment: DNA binding ability by thermal denaturation studies using calf thymus DNA after incubation at 37 degree C for 0 hour; type: nucleic-acid assay; settings: Bos taurus
[2] = system: Nucleic Acid; experiment: DNA binding ability by thermal denaturation studies using calf thymus DNA after incubation at 37 degree C for 18 hour; type: nucleic-acid assay; settings: Bos taurus
[3] = system: NCI-H460; experiment: In vitro anticancer activity was evaluated for the percentage growth of human lung NCI-H460 cell line; type: functional
How it was run: (§1)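 Each cell line received a single dose of 10^-4 M, and the read-out was percentage growth.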

[4] = system: SF-268; experiment: In vitro anticancer activity was evaluated for the percentage growth of human (CNS) SF-268 cell line; type: functional; how it was run: as §1
[5] = system: SW-620; experiment: In vitro cytotoxicity against human colon SW-620 cancer cell line; type: functional
[6] = system: Nucleic Acid; experiment: DNA binding ability by thermal denaturation studies using calf thymus DNA after incubation at 37 degree C for 36 hour; type: nucleic-acid assay; settings: Bos taurus
How it was run: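 Calf thymus DNA 100 µM with PBD 20 µM (1:5 [PBD]:[DNA]) in 10 mM sodium phosphate + 1 mM EDTA, pH 7.00, incubated at 37 °C for 0, 18 or 36 h. Thermal melting measured; ΔTm taken relative to CT-DNA alone, whose Tm is the mean of 10 separate determinations.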

[7] = system: MCF7; experiment: In vitro anticancer activity was evaluated for the percentage growth of human breast MCF-7 cell line; type: functional; how it was run: as §1
[8] = system: UO-31; experiment: In vitro cytotoxicity against human renal UO-31 cancer cell line; type: functional
[9] = system: SF-268; experiment: In vitro cytotoxicity against human CNS SF-268 cancer cell line; type: functional
[10] = system: SF-295; experiment: In vitro cytotoxicity against human CNS SF-295 cancer cell line; type: functional
[11] = system: SR; experiment: In vitro cytotoxicity against human leukemia SR cancer cell line; type: functional
[12] = system: NCI-H522; experiment: In vitro cytotoxicity against human non-small cell lung NCI-H522 cancer cell line; type: functional
[13] = system: CCRF-CEM; experiment: In vitro cytotoxicity against human leukemia CCRF-CEM cancer cell line; type: functional
[14] = system: Hs-578T; experiment: In vitro cytotoxicity against human breast Hs 578.T cancer cell line; type: functional

Structure (SMILES)	ΔTm [1] [°C]	ΔTm [2] [°C]	Growth [3] [%]	Growth [4] [%]	GI50 [5] [nM]	ΔTm [6] [°C]	Growth [7] [%]	GI50 [8] [nM]	GI50 [9] [nM]	GI50 [10] [nM]	GI50 [11] [nM]	GI50 [12] [nM]	GI50 [13] [nM]	GI50 [14] [nM]
COc1cc2c(cc1O)N=C[C@@H]1CCCN1C2=O	0.3	0.7	–	–	–	–	–	–	–	–	–	–	–	–
COc1cc2c(cc1OCCCOc1cc3c(cc1OC)C(=O)N1C[C@@H](F)C[C@H]1C=N3)N=C[C@@H]1C[C@H](F)CN1C2=O	3.1	4.9	0	0	4200	6.16	0	2400	2200	1960	1540	1880	–	–
COc1cc2c(cc1OCCCOc1cc3c(cc1OC)C(=O)N1CCC[C@H]1C=N3)N=C[C@@H]1CCCN1C2=O	10.2	–	–	–	–	–	–	–	–	–	–	–	–	–
COc1cc2c(cc1O)N=C[C@@H]1C[C@H](F)CN1C2=O	0.3	1	0	0	1190	2.2	0	170	350	320	200	410	300	10
COc1cc2c(cc1OCCCCCOc1cc3c(cc1OC)C(=O)N1C[C@@H](F)C[C@H]1C=N3)N=C[C@@H]1C[C@H](F)CN1C2=O	14.2	16	0	0	20	17.4	0	< 10	< 10	< 10	< 10	< 10	< 10	< 10
COc1cc2c(cc1OCc1ccccc1)N=C[C@@H]1C[C@H](F)CN1C2=O	1.1	2	1	19	< 10	2.5	0	< 10	10	30	< 10	< 10	< 10	< 10
COc1cc2c(cc1O)N=C[C@@H]1C[C@@H](F)CN1C2=O	0.6	1.5	–	–	–	2.25	–	–	–	–	–	–	–	–
COc1cc2c(cc1OCCCCOc1cc3c(cc1OC)C(=O)N1C[C@@H](F)C[C@H]1C=N3)N=C[C@@H]1C[C@H](F)CN1C2=O	4.6	12.3	–	–	–	13.8	–	–	–	–	–	–	–	–
